For assay [1], the target named is T1, Glutathione reductase, mitochondrial (Homo sapiens, UniProt P00390).
T1 sequence (P00390 whole entry): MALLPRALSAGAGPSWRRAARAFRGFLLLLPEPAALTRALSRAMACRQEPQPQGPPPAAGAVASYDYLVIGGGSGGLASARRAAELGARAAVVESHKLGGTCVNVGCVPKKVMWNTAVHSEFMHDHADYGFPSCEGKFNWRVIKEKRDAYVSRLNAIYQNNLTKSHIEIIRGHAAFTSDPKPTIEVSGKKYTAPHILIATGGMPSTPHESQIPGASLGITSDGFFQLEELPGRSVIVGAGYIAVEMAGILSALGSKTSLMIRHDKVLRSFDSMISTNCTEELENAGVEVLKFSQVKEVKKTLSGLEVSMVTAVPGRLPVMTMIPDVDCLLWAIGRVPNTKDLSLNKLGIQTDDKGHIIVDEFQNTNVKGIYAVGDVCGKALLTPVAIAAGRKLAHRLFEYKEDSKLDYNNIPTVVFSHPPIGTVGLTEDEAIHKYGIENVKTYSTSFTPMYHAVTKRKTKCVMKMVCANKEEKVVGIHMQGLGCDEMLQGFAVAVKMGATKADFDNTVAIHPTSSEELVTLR
The assay is described as follows: Inhibition of human GR.

In assay [2] the target is Trypanothione reductase (Trypanosoma brucei brucei, UniProt P39051). The assay is described as follows: Inhibition of TR by DTNB-coupled assay. In short, it runs like this: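 Trypanothione reductase in 40 mM potassium HEPES pH 7.4, 1 mM EDTA with 4.22 µM trypanothione disulfide, 70.3 µM DTNB, 2.81 mU/mL TR. Compounds added from DMSO stocks, tested over 1.91 ng/mL to 31.2 µg/mL. NADPH added to start the reaction, 135 µM in the added solution. Plates incubated 60 min at 30°C, absorbance read at 405 nm. IC50 values determined.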
Chain of Trypanothione reductase (P39051 whole entry): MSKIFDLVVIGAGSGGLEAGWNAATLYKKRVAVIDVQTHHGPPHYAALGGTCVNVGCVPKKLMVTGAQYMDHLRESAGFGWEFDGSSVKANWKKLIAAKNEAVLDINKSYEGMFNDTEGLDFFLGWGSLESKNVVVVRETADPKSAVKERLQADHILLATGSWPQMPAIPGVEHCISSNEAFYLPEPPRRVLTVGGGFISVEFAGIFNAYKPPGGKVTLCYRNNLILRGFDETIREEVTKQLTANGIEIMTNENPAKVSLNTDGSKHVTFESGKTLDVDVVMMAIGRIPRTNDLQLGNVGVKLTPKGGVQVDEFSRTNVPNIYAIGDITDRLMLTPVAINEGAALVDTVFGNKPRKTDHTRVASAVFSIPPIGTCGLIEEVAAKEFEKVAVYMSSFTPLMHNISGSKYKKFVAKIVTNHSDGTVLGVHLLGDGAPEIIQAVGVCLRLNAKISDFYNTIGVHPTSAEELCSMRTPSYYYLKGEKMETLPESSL

Assay [3] deals with Trypanosoma brucei. The assay is described as follows: Antiproliferative activity against Trypanosoma brucei. The assay is classed as functional, organism-based. The procedure, abridged: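 Bloodstream T. b. brucei S427 seeded at 10^3 cells/ml in HMI9 medium, 0.5% DMSO, inhibitor 50 to 0.2 μM serially diluted from 10 mM DMSO stocks. Incubated 72 h, 37 °C, 5% CO2, humidified. Then 45 μM resazurin added, further 4 h, resorufin fluorescence read (ex 528, em 590 nm). Triplicates, three separate occasions; weighted means ± SEM.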

Assay [4] can be described thus: Selectivity for TR over human GR.

Broadly, the IC50 is the concentration at which inhibition is half-maximal. For orientation: EC50 means the concentration that produces a half-maximal response. A higher EC50 goes with a less potent agent.

Consider `O=C(CCNc1cccc(F)c1)c1cccc([N+](=O)[O-])c1`, for which the results for the IC50 in assay [1] and in assay [2] were over 173 µM and 3.3 µM, respectively. In assay [3], this molecule returned an EC50 of 0.82 µM.
Take `CN(C)CCC(=O)c1ccc(Cl)c(Cl)c1`: the IC50 in assay [1] came to 64.8 µM; in assay [2], 3.3 µM. Besides, the Ratio IC50 in assay [4] was found to be 20. Besides, the EC50 in assay [3] is 1 µM.
Consider `CN(C)CCC(=O)c1cccc([N+](=O)[O-])c1`, for which the IC50 in assay [1] amounted to 20.3 µM; in assay [2] it was 0.34 µM. The Ratio IC50 in assay [4] is 59. Further, the concentration giving a half-maximal response (EC50) in assay [3] came out at 0.68 µM.
For `CC(C)(C)c1cc(CNCCO)cc(C(C)(C)C)c1O`, the concentration for half-maximal inhibition (IC50) came out at 24.9 µM in assay [1] and 2 µM in assay [2]. Besides, the Ratio IC50 in assay [4] came to 13. The molecule also registered an EC50 in assay [3] of 3.01 µM.
`CC(C)(C)c1cc(CN2CCCCCC2)cc(C(C)(C)C)c1O`: the figures for the IC50 in assay [1] and in assay [2] were over 155 µM and 38.8 µM, respectively. This molecule gave an EC50 in assay [3] of 3.3 µM.
`O=C(CCN1CCOCC1)c1ccc(Cl)cc1`: the IC50 in assay [1] was over 212 µM; in assay [2], 148 µM. The molecule also displayed an EC50 in assay [3] of 0.98 µM.
As to `CN(C)CCC(=O)c1ccc(S(C)(=O)=O)cc1`, the results for the IC50 in assay [1] and in assay [2] were 20.4 µM and 2.9 µM, respectively. Moreover, the Ratio IC50 in assay [4] came to 7. For the same molecule, it took 0.55 µM to reach a half-maximal effect in assay [3] (EC50).
Regarding `CC(C)c1cc(CN(C)C)cc(C(C)C)c1O`, the IC50 came to 79.3 µM in assay [1] and 11.8 µM in assay [2]. Also, the Ratio IC50 in assay [4] stood at 6.7. In addition, in assay [3], the EC50 is over 50 µM.
As for `CCCCOC(=O)c1ccc(NCCC(=O)c2cccc([N+](=O)[O-])c2)cc1`, the IC50 in assay [1] is over 135 µM; in assay [2], 2.4 µM. In addition, the EC50 in assay [3] was 0.96 µM.
Consider `N=C(N)c1ccc(OCCCCCOc2ccc(C(=N)N)cc2)cc1` [PENTAMIDINE], for which, in assay [3], the IC50 worked out at 0.0046 µM.
Consider `CS(=O)(=O)c1ccc(C(=O)CCN2CCCCC2)cc1`, for which the values for the IC50 in assay [1] and in assay [2] were 105 µM and 7.8 µM, respectively. For the same molecule, the Ratio IC50 in assay [4] was determined as 13. Moreover, the midpoint of the response in assay [3], the EC50, lay at 0.95 µM.
For `O=C(CCNc1ccccc1)c1cccc([N+](=O)[O-])c1`, the IC50 amounted to 58 µM in assay [1] and 1.7 µM in assay [2]. Moreover, the Ratio IC50 in assay [4] is 35. The molecule further registered an EC50 in assay [3] of 1.01 µM.
Consider `CCc1ccc(NCCC(=O)c2ccc(Cl)c(Cl)c2)cc1`, for which the IC50 in assay [1] is over 157 µM; in assay [2] it was 107 µM. In assay [3], this molecule displayed an EC50 of 1.65 µM.
Turning to `Cc1cccc(NCCC(=O)c2cccc([N+](=O)[O-])c2)c1C`, the IC50 in assay [1] came out at 86.3 µM; in assay [2] it was 1.5 µM. Also, the Ratio IC50 in assay [4] was found to be 58. In addition, the EC50 in assay [3] was 0.15 µM.

For the origin of these results see ChEMBL document CHEMBL1148843, “High-throughput screening affords novel and selective trypanothione reductase inhibitors with anti-trypanosomal activity” (Bioorg Med Chem Lett, 2007).
